Screening data: PubChem BioAssay, The Scripps Research Institute Molecular Screening Center
Compounds with a hit are over-represented: about 1.2% of the library has one in this group of screens.
ARFGAP1 inhibitor = inhibitors of rat ARFGAP1 GAP activity, primary screen, biochemical, fluorescence polarization, GDP tracer; Arfgap1-stimulated ARF1 GTP hydrolysis, GDP FP detection; inhibition, % at 16.5 µM; hit rate 0.26% among 360,000; AID 651572, 2012;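 active means inhibition above a per-plate limit, mean inhibition of low control wells plus 3 SD, cut at about 25% in these data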;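 further: 0% = DMSO wells with enzyme and 100% = wells lacking Arfgap1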
Target sequence (Q62848 1-136 limits assumed): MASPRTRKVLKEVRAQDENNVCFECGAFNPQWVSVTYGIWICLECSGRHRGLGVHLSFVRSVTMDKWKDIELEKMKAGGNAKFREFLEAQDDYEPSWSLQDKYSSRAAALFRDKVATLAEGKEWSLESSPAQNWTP
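Material – truncated rat Arfgap1 GAP domain · Buffer or medium – HEPES-based buffer, pH 7.5 · Reagent – human ARF1(Δ1-17)-GTP substrate · Dosing – 16.5 µM single point, 1.26% DMSO · Schedule – GTP hydrolysis reaction 2 h at 25 °C · Technique – GDP detection by fluorescence polarization · Benchmarks – No-Arfgap1 wells (100%) versus DMSO full-reaction wells (0%) · Repeats – single replicate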
GalR3 antag = GalR3 antagonists in HEK293 cells, primary screen, cell-based, fluorescence readout; Galanin receptor type 3 (Homo sapiens), O60755; HEK293 GalR3-CNG cAMP membrane potential fluorescence; galR3 body fused to GalR1 C-terminus; inhibition, % at 3 µM; hit rate 0.44% among 360,000; AID 651719, 2012;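 active means inhibition above the screen-wide average plus 3 SD, cut at about 13% in these data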;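 further: forskolin and galanin both at EC90 stimulate the cells; cAMP rise reported by CNG channel membrane potential dye signal; 0% = forskolin plus galanin with DMSO and 100% = forskolin alone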
Target sequence (O60755 1-299 limits assumed): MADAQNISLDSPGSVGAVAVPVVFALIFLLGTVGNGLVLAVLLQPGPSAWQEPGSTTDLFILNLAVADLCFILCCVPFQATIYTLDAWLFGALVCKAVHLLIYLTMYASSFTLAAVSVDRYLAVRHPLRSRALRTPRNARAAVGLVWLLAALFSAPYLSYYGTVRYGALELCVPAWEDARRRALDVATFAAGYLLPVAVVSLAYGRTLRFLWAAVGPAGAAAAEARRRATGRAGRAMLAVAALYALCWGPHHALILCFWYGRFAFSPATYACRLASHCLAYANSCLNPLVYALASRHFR
ASAP1 inh = inhibitors of human ASAP1 ArfGAP activity, primary screen, biochemical, fluorescence polarization; Arf-GAP with SH3 domain, ANK repeat and PH domain-containing protein 1 (Homo sapiens), …; ASAP1-stimulated ARF1 GTP hydrolysis, GDP FP detection; inhibition, % at 16.5 µM; hit rate 0.19% among 360,000; AID 624377, 2012; in the data active means inhibition above about 25%;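 further: 0% = vehicle with enzyme and substrate and 100% = no enzyme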
Rin1-Abl PPI inh = inhibitors of Rin1-Abl protein binding, primary screen, biochemical, TR-FRET | inhibition, % at 7.35 µM | hit rate 0.4% among 360,000; in the data active means inhibition above about 5%, passing the limit was not always enough
GalR3 antag conf = GalR3 antagonist hit confirmation, cell-based, fluorescence, triplicate. AID 652245, 2013. shares compounds with GalR3 antag. hit rate 59% among 1,600. HEK293 GalR3 CNG cAMP biosensor, membrane potential fluorescence; galR3 fused to GalR1 carboxy tail; challenged with forskolin and galanin at EC90. inhibition, % at 3 µM;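 active means inhibition above the primary screen's cutoff, the mean inhibition of all screened compounds plus 3 SD, cut at about 13% in these data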;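 further: 0% = forskolin plus galanin and 100% = forskolin alone with DMSO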
CNG parental = nonspecific cAMP agonists in parental HEK-CNG cells, counter-screen for GalR3 antagonist project, cell-based, fluorescence, high throughput. shares compounds with GalR3 antag. HEK293-CNG parental cells, cAMP membrane potential fluorescence; normalised: DMSO wells 0%, forskolin wells 100%. activation, % at 3 µM. hit rate 10% among 1,600; in the data active means activation above about 1.3%
* hit, by the source's call; . = no result shown.

SMILES	ARFGAP1 inhibitor	GalR3 antag	ASAP1 inh	Rin1-Abl PPI inh	GalR3 antag conf	CNG parental
Cc1ccc(S(=O)(=O)NCC(=O)NCc2ccncc2)cc1	3	3	11	3	.	.
CCOc1ccc(CN(C(=O)c2cc(=O)c3cc(C)cc(C)c3o2)C2CCS(=O)(=O)C2)cc1 (stereo not given)	7	17*	-2	-1	2	0
Nc1ccc(-c2nc3ccc(N)cc3[nH]2)cc1	4	-1	-4	1	.	.
COc1ccc(OC)c(C2C3=C(COC3=O)Nc3cc4c(cc32)OCO4)c1 (stereo not given)	-7	28*	-14	0	23*	1.4*
CC1=NNC(=O)/C1=C\c1cn(-c2ccccc2)nc1-c1ccccc1	12	48*	-4	0	55*	0
CC1CCCCN1S(=O)(=O)c1cc2c(=O)nc3ccccn3c2cc1Cl (stereo not given)	0	1	6	.	.	.
O=C(NC1CCCc2c1cnn2-c1ccccc1F)c1ccccn1 (stereo not given)	-5	-7	-5	2	.	.
O=C(Nc1ccncc1)c1cccc(S(=O)(=O)N2CCc3ccccc32)c1	-8	76*	-2	-2	46*	0
COc1ccc(S(=O)(=O)NC(C)(C)C)cc1-c1nnc2c3ccccc3c(C)nn12	5	-1	-7	6	.	.
Cc1ccc(/C=N\NC(=O)COc2ccc(C)cc2[N+](=O)[O-])cc1	-4	13*	8	4	1	0
CCOc1cc(C2C3=C(CC(C)(C)CC3=O)Nc3n[nH]c(C)c32)ccc1O (stereo not given)	-2	31*	6	0	40*	0
O=C(O)CCCC[n+]1ccccc1	11	-7	-9	.	.	.
CCOC(=O)c1c(C)[nH]c(C(=O)COC(=O)[C@H](C)NC(=O)c2ccccc2Cl)c1C	-6	18*	15	-3	14*	0
CCc1cc(C(=O)NC2CCCc3c2cnn3-c2cccc(C)c2C)n(C)n1 (stereo not given)	4	99*	-1	.	102*	0
CC(=O)Nc1ccc(OCC(=O)Nc2ccc(Cl)c(S(=O)(=O)N3CCOCC3)c2)cc1	1	31*	6	-2	92*	-1
COc1cccc(CNC(=O)[C@H]2CCCN2C(=O)[C@H]2CCCN2C(=O)c2cccc(OC)c2)c1	-3	-4	-9	.	.	.
CCC(=O)Nc1cccc(-c2cn3cccc(C)c3n2)c1	-5	13*	-6	-1	-1	0
CC(=O)NC(c1ccco1)c1cc(F)c2cccnc2c1O (stereo not given)	-1	-4	3	11	.	.
CC(C)c1cccc(OCC(=O)Nc2ccc(S(=O)(=O)Nc3ccccn3)cc2)c1	17	-8	-8	-2	.	.
CC(NC(=O)Cc1ccc(NC2=NC3CS(=O)(=O)CC3S2)cc1)c1ccccc1 (stereo not given)	6	.	5	3	.	.
Cc1nnc(N/N=C/c2ccc([N+](=O)[O-])cc2)n1N	10	15*	3	1	4	0
FC(F)(F)c1cnc(NNC(=S)Nc2ccc(Cl)cc2)c(Cl)c1	11	-2	-4	-1	.	.
COc1cc2c(c(OC)c1OC)C1(CCCCC1)CC2NCC=C(C)C (stereo not given)	14	-8	-4	.	.	.
CCOC(=O)c1c(C)[nH]c(C(=O)COC(=O)COc2ccccc2C=O)c1C	-4	14*	6	0	0	0
CN(Cc1ccc(OC(F)F)cc1)C(=O)c1cccc(S(=O)(=O)N2CCN(Cc3ccccc3)CC2)c1	5	22*	4	1	88*	-1
SMILES	ARFGAP1 inhibitor	GalR3 antag	ASAP1 inh	Rin1-Abl PPI inh	GalR3 antag conf	CNG parental
CCCc1ccccc1OCCNC(=O)c1cc(=O)n(C)c(=O)n1C	1	16*	-10	-1	5	0
CNc1ccccc1C(C)(C)c1cc(-c2ccc(F)cc2)no1	2	49*	4	-2	69*	0
NC(=O)c1c(N)[nH]c(C(=O)c2ccccc2)c1-c1ccccc1Cl	-9	-7	14	.	.	.
Clc1ccc(COc2cccc(CNCc3ccncc3)c2)cc1	-18	32*	2	0	93*	1
CCc1ccc(CNCc2ccc(OCC(O)CN(C)Cc3ccccc3)cc2)nc1 (stereo not given)	-3	56*	-5	-2	14*	15*
CC1(C)C(=O)Nc2ccccc2N1C(=O)COC(=O)c1cc(S(=O)(=O)N2CCOCC2)ccc1F	1	39*	14	-1	16*	0
O=C(CN1C(=O)CCC1=O)Nc1cccc2c1C(=O)NC2=O	0	21*	-9	-1	15*	0
O=C(N/N=C/c1cc(Cl)ccc1O)C(=O)Nc1ccccc1OC(F)(F)C(F)F	12	22*	11	0	66*	-1
COC(=O)C1=C(C)N(C)C(=NCc2ccccc2C(F)(F)F)NC1c1ccc(F)cc1 (stereo not given)	-5	-6	6	.	.	.
O=C(NN=C(c1ccccc1)c1ccccn1)c1ccccc1	-4	13*	-22	2	39*	1
CNC[C@H]1Oc2ccc(NC(=O)Nc3ccc4c(c3)OCO4)cc2C(=O)N([C@H](C)CO)C[C@@H]1C	4	15*	6	1	8	0
C[C@H](CO)N1C[C@H](C)[C@@H](CN(C)C(=O)Nc2ccc3c(c2)OCO3)OCc2cn(nn2)CCCC1=O	5	-1	-17	.	.	.
CN1OC[C@@H]2CN(C(=O)c3ccc([N+](=O)[O-])cc3)[C@H](c3ccccc3Br)C[C@@H]21	-1	-2	-12	.	.	.
O=C(Nc1ccccc1)c1cccc2c(-c3cccnc3)coc12	-2	-8	7	-2	.	.
O=C(O)CC(SCC(=O)Nc1ccc(Cl)c(S(=O)(=O)N2CCOCC2)c1)C(=O)O (stereo not given)	3	-2	0	-3	.	.
C=C1C(=O)C23CCC4C(C)(C(=O)OC)CCCC4(C)C2CCC1(O)C3 (stereo not given)	8	37*	-3	1	48*	1.6*
O=C(N[C@H](C(=O)N1CCC[C@H]1C(=O)NCc1ccccc1)c1ccccc1)C1CCCC1	9	-8	-19	.	.	.
CN(C)/C=N/c1nc2nccc(-c3cccs3)n2n1	7	13*	-4	-5	-1	0
CN(C)C(=O)N1CCN(C(=O)[C@H]2O[C@@H](n3ccc(N)nc3=O)[C@H](O)[C@@H]2O)CC1	18	5	-4	.	.	.
O=C(C=Cc1ccc(O)c(O)c1)NCC(=O)NC(Cc1ccccc1)C(=O)O (stereo not given)	1	-7	-10	.	.	.
